Laboratory results reported in article PMC8162940 (Nature chemical biology, 2021).

Columns and labels:
[1] = target: Ikaros (Mus musculus, UniProt Q03267+Q8C7D2, I391V); assay: Ikaros levels in murine splenocytes, flow cytometry; assay type: cell-based; conditions: Crbn^I391V/I391V but not wildtype cells, 1 μM, 16h
[2] = system: IL-2; assay: IL-2 secretion from stimulated Jurkat cells; assay type: cell-based, human; conditions: Jurkat cells pre-treated with 1 μM for 18h, then stimulated 24h
Summary of the method: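 Jurkat cells were pre-incubated 18 h with 1 μM test compound, then activated with ImmunoCult CD3/CD28 activator for 24 h, and supernatant IL-2 was measured by AlphaLISA. Mean ± SD of 3 (unstimulated) or 4 (stimulated) biological samples, representative of 2 experiments. Two-way ANOVA with Bonferroni correction.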

Ikaros, sequence (Q03267 whole entry): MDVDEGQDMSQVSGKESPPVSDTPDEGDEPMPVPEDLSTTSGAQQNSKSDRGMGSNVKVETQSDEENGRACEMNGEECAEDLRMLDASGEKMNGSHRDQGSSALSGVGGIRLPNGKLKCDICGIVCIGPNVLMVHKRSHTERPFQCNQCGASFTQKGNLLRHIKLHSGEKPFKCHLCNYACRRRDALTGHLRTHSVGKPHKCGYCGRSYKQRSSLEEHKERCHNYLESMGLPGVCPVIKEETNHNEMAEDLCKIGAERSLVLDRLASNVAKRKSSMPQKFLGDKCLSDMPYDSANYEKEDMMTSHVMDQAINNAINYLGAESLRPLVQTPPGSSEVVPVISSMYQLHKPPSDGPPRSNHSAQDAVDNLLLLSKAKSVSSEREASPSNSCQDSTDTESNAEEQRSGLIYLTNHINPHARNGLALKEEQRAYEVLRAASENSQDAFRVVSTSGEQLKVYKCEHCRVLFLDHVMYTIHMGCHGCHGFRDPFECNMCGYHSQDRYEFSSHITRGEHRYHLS
Ikaros, sequence (Q8C7D2 whole entry I391V): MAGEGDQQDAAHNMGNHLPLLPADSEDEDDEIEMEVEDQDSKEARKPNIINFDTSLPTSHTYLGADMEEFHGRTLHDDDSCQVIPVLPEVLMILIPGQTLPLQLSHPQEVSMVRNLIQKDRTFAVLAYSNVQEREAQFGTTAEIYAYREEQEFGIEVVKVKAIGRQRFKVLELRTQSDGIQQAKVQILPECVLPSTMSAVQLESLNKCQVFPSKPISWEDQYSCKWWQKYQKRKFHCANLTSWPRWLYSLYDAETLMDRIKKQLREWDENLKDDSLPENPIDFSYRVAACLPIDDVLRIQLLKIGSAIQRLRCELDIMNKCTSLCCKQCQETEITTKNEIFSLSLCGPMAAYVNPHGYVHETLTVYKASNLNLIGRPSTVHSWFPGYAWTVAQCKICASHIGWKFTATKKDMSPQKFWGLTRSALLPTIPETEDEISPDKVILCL
Ikaros, sequence (Q3U1J4 whole entry partner): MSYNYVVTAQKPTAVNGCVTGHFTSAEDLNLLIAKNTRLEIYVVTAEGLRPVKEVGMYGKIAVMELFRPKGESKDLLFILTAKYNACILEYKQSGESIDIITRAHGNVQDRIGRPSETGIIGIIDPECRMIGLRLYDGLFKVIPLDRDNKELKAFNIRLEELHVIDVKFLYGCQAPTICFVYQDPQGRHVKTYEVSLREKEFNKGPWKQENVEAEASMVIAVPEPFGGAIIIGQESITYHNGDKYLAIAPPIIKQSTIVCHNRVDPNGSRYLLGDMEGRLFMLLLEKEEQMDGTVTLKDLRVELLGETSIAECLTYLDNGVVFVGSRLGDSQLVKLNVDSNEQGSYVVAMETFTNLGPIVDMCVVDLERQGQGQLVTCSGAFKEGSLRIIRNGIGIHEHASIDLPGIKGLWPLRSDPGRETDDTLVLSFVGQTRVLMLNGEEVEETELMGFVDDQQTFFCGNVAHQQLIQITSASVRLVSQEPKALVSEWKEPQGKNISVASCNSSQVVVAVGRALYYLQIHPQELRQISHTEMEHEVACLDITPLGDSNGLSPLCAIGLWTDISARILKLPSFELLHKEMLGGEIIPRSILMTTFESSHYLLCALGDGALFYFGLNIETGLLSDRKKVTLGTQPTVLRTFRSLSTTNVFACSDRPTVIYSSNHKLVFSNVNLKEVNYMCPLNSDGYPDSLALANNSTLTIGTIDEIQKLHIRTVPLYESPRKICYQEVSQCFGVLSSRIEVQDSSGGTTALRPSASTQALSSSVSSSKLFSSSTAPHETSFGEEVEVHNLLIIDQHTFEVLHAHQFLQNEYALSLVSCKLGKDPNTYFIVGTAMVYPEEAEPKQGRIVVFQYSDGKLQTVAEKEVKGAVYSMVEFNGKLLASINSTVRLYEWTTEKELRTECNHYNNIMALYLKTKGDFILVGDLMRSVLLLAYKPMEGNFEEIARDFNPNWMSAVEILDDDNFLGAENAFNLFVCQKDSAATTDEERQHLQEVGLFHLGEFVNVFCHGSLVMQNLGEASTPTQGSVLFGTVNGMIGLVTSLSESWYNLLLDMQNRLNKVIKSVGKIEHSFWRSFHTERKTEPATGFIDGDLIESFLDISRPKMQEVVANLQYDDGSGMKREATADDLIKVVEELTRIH

`Nc1cccc2c1CN(C1CCC(=O)NC1=O)C2=O` (centres unmarked) [lenalidomide] was tested, and the “Ikaros degradation in splenocytes” value [1] was “induced selective degradation of Ikaros” and the IL-2 secretion [2] was “enhanced IL-2 secretion”.
